According to ChEMBL document CHEMBL1141286, “Benzochromenones from the marine crinoid Comantheria rotula inhibit hypoxia-inducible factor-1 (HIF-1) in cell-based reporter assays and differentially suppress the growth of certain tumor cell lines” (J Nat Prod, 2007):
The source made the active and inactive calls. The rule behind the calls is not given here.

Key:
T47D = test: Inhibition of 1,10-phenanthroline-induced VEGF protein secretion in human T47D cells at 10 uM after 16 hrs by ELISA; format: functional, cell-based
In short: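 T47D cells stimulated with 1,10-phenanthroline, compound at 10 μM; secreted VEGF in conditioned media by ELISA, normalized to cell-lysate protein.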

[1] = DPPH radical scavenging activity relative to Trolox; format: functional; set-up: concentration or dose not given beside the values
In short: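 Compounds were made up as DMSO stocks and diluted in isopropanol to a final 10 μM. Each was mixed with DPPH in isopropanol at 10 μM or 30 μM DPPH, and absorbance was read at 515 nm. Scavenging was calculated as [1 − OD515(compound)/OD515(control)] × 100, then expressed as a percentage of Trolox activity. One experiment was run in triplicate.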

MOLT-4 = test: Growth inhibition of human MOLT4 cells; format: functional
SR = test: Growth inhibition of human SR cells; format: functional
A549 = test: Growth inhibition of human A549 cells; format: functional
EKVX = test: Growth inhibition of human EKVX cells; format: functional
NCI-H322M = test: Growth inhibition of human NCI-H322M cells; format: functional
NCI-H460 = test: Growth inhibition of human NCI-H460 cells; format: functional
COLO 205 = test: Growth inhibition of human COLO205 cells; format: functional
HCT-15 = test: Growth inhibition of human HCT15 cells; format: functional
SW-620 = test: Growth inhibition of human SW620 cells; format: functional
SF-268 = test: Growth inhibition of human SF268 cells; format: functional
SF-539 = test: Growth inhibition of human SF539 cells; format: functional
SNB-19 = test: Growth inhibition of human SNB19 cells; format: functional
SNB-75 = test: Growth inhibition of human SNB75 cells; format: functional
LOX IMVI = test: Growth inhibition of human LOXIMVI cells; format: functional
SK-MEL-2 = test: Growth inhibition of human SK-MEL2 cells; format: functional
SK-MEL-5 = test: Growth inhibition of human SK-MEL5 cells; format: functional
UACC-257 = test: Growth inhibition of human UACC257 cells; format: functional
[2] = read-out: Log LC50 (the source's name) (converted)

## COc1cc(O)cc2cc3oc(C)cc(=O)c3c(OC)c12 [COMANTHERIN]
T47D
  Activity: inactive
[1]
  Activity: 40%
MOLT-4
  GI50: > 100 µM
MOLT-4; [2]
  CC50: > 100 µM
MOLT-4; read-out: Log TGI (converted)
  TGI: > 100 µM
SR
  GI50: 97.7 µM
SR; [2]
  CC50: > 100 µM
SR; read-out: Log TGI (converted)
  TGI: > 100 µM
A549
  GI50: > 100 µM
A549; [2]
  CC50: > 100 µM
A549; read-out: Log TGI (converted)
  TGI: > 100 µM
EKVX
  GI50: > 100 µM
EKVX; [2]
  CC50: > 100 µM
EKVX; read-out: Log TGI (converted)
  TGI: > 100 µM
NCI-H322M
  GI50: > 100 µM
NCI-H322M; [2]
  CC50: > 100 µM
NCI-H322M; read-out: Log TGI (converted)
  TGI: > 100 µM
NCI-H460
  GI50: > 100 µM
NCI-H460; [2]
  CC50: > 100 µM
NCI-H460; read-out: Log TGI (converted)
  TGI: > 100 µM
COLO 205
  GI50: > 100 µM
COLO 205; [2]
  CC50: > 100 µM
COLO 205; read-out: Log TGI (converted)
  TGI: > 100 µM
HCT-15
  GI50: > 100 µM
HCT-15; [2]
  CC50: > 100 µM
HCT-15; read-out: Log TGI (converted)
  TGI: > 100 µM
SW-620
  GI50: > 100 µM
SW-620; [2]
  CC50: > 100 µM
SW-620; read-out: Log TGI (converted)
  TGI: > 100 µM
SF-268
  GI50: 85.1 µM
  LC50: > 100 µM
SF-268; read-out: Log TGI (converted)
  TGI: > 100 µM
SF-539
  GI50: > 100 µM
  LC50: > 100 µM
SF-539; read-out: Log TGI (converted)
  TGI: > 100 µM
SNB-19
  GI50: > 100 µM
  LC50: > 100 µM
SNB-19; read-out: Log TGI (converted)
  TGI: > 100 µM
SNB-75
  GI50: > 100 µM
  LC50: > 100 µM
SNB-75; read-out: Log TGI (converted)
  TGI: > 100 µM
LOX IMVI
  GI50: > 100 µM
  LC50: > 100 µM
LOX IMVI; read-out: Log TGI (converted)
  TGI: > 100 µM
SK-MEL-2
  GI50: > 100 µM
  LC50: > 100 µM
SK-MEL-2; read-out: Log TGI (converted)
  TGI: > 100 µM
SK-MEL-5
  GI50: > 100 µM
  LC50: > 100 µM
SK-MEL-5; read-out: Log TGI (converted)
  TGI: > 100 µM
UACC-257
  GI50: > 100 µM
  LC50: > 100 µM
UACC-257; read-out: Log TGI (converted)
  TGI: > 100 µM
